According to ChEMBL document CHEMBL1799916, “Novel 3,5-bis(bromohydroxybenzylidene)piperidin-4-ones as coactivator-associated arginine methyltransferase 1 inhibitors: enzyme selectivity and cellular activity” (J Med Chem, 2011):
The source made the active and inactive calls. The calls are words filed in the database; no cut-off is given here.

What was measured:
[1] = molecular target: T1, Histone-arginine methyltransferase CARM1 (Homo sapiens, UniProt Q86X55); assay: Inhibition of CARM1-mediated methylation of PABP1 after 90 mins by scintillation counting in presence of S-adenosyl-l-[methyl-3H]methionine
T1 sequence (Q86X55 whole entry): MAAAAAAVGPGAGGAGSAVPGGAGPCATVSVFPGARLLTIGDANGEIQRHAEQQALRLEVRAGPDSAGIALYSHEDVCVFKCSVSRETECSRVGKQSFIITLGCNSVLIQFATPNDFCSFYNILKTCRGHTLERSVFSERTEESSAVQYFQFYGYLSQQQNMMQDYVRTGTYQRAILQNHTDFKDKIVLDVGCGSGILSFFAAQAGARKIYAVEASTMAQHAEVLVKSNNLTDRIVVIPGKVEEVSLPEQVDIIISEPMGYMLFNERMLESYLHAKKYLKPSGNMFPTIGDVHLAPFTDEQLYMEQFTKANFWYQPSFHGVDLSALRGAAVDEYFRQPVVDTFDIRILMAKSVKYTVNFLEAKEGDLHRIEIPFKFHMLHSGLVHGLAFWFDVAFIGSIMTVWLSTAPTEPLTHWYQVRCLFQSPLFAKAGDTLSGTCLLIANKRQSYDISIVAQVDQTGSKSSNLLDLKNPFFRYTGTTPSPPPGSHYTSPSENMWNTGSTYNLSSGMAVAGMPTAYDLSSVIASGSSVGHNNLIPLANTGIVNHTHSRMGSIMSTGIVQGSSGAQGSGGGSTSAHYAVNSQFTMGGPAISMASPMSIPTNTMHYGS

[2] = molecular target: Protein arginine N-methyltransferase 1 (Homo sapiens, UniProt Q99873); assay: Inhibition of PRMT1-mediated methylation of NPL3 after 90 mins by scintillation counting in presence of S-adenosyl-l-[methyl-3H]methionine
[3] = molecular target: Histone-lysine N-methyltransferase, H3 lysine-79 specific (Homo sapiens) (UniProt Q8TEK3); assay: Inhibition of DOTL1-mediated methylation of nucleosome at 100 uM after 90 mins by scintillation counting in presence of S-adenosyl-l-[methyl-3H]methionine
Outline: (§1)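 Compound at 100 μM with 0.1–0.2 μM recombinant enzyme and 0.5–1.5 μM substrate in PBS pH 7.4 containing [³H]AdoMet. Incubated 30 °C for 90 min, then SDS-PAGE, PVDF transfer and overnight film fluorography. Ponceau-stained substrate bands cut out and dpm counted by liquid scintillation.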

[4] = molecular target: T2, Histone-lysine N-methyltransferase EHMT2 (Homo sapiens) (UniProt Q96KQ7); assay: Inhibition of G9a-mediated methylation of histone H3 at 100 uM after 90 mins by scintillation counting in presence of S-adenosyl-l-[methyl-3H]methionine; outline: as §1
T2 sequence (whole entry): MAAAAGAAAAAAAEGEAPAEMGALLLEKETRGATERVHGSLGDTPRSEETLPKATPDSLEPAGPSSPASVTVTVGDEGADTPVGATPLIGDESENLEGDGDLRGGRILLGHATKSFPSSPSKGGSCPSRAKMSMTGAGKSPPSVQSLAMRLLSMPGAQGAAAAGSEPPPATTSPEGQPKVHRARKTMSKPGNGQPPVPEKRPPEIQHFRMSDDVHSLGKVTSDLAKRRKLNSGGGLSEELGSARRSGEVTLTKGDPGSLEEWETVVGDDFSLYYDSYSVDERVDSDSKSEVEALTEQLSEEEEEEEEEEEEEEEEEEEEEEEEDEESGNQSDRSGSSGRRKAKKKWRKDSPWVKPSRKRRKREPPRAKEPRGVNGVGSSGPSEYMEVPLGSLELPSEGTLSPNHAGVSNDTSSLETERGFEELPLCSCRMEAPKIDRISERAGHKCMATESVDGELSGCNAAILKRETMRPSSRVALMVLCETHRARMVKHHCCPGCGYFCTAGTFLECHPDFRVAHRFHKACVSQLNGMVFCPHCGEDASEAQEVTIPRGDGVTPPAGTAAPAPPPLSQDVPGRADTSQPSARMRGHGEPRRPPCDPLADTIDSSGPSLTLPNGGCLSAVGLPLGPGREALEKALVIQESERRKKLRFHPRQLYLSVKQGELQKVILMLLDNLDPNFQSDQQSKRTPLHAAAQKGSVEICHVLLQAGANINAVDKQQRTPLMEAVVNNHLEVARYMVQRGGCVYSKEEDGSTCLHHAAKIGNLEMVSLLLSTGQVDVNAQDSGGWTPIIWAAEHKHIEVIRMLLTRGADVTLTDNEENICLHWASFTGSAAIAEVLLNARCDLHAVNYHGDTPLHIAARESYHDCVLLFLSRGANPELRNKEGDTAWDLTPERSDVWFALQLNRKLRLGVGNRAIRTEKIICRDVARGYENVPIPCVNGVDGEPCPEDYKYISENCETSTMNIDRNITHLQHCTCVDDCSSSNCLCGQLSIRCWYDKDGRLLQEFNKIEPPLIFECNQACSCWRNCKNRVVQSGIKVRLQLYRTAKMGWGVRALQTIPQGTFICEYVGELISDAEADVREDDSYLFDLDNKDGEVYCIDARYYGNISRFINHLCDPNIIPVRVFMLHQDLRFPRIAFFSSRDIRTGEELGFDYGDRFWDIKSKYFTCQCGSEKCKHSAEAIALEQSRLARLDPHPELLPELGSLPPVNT

[5] = molecular target: T3, Histone-lysine N-methyltransferase SUV39H1 (Homo sapiens) (UniProt O43463); assay: Inhibition of Suv39H1-mediated methylation of histone H3 at 100 uM after 90 mins by scintillation counting in presence of S-adenosyl-l-[methyl-3H]methionine
T3 sequence (whole entry): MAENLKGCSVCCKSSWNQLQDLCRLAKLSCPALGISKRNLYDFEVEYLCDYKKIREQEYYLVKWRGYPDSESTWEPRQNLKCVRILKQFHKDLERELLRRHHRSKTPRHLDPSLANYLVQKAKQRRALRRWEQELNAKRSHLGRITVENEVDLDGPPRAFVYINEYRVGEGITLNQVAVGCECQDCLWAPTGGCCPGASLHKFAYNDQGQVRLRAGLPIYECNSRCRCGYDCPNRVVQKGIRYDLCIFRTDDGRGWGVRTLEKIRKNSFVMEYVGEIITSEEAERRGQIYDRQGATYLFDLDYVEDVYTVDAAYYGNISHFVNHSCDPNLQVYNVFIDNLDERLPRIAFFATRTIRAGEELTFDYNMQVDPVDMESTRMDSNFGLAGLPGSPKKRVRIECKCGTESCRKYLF

Sequence of Protein arginine N-methyltransferase 1 (Q99873 whole entry): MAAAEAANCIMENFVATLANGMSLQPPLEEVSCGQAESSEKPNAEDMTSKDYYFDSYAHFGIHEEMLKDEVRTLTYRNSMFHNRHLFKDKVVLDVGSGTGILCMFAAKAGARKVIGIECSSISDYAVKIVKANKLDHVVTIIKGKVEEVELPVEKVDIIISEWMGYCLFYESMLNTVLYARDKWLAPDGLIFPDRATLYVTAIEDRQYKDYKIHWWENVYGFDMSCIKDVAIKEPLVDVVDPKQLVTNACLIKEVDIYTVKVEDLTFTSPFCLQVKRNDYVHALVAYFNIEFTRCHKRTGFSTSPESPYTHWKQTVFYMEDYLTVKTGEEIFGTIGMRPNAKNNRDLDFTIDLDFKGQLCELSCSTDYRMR
Sequence of Histone-lysine N-methyltransferase, H3 lysine-79 specific (Homo sapiens) (Q8TEK3 whole entry, looked up): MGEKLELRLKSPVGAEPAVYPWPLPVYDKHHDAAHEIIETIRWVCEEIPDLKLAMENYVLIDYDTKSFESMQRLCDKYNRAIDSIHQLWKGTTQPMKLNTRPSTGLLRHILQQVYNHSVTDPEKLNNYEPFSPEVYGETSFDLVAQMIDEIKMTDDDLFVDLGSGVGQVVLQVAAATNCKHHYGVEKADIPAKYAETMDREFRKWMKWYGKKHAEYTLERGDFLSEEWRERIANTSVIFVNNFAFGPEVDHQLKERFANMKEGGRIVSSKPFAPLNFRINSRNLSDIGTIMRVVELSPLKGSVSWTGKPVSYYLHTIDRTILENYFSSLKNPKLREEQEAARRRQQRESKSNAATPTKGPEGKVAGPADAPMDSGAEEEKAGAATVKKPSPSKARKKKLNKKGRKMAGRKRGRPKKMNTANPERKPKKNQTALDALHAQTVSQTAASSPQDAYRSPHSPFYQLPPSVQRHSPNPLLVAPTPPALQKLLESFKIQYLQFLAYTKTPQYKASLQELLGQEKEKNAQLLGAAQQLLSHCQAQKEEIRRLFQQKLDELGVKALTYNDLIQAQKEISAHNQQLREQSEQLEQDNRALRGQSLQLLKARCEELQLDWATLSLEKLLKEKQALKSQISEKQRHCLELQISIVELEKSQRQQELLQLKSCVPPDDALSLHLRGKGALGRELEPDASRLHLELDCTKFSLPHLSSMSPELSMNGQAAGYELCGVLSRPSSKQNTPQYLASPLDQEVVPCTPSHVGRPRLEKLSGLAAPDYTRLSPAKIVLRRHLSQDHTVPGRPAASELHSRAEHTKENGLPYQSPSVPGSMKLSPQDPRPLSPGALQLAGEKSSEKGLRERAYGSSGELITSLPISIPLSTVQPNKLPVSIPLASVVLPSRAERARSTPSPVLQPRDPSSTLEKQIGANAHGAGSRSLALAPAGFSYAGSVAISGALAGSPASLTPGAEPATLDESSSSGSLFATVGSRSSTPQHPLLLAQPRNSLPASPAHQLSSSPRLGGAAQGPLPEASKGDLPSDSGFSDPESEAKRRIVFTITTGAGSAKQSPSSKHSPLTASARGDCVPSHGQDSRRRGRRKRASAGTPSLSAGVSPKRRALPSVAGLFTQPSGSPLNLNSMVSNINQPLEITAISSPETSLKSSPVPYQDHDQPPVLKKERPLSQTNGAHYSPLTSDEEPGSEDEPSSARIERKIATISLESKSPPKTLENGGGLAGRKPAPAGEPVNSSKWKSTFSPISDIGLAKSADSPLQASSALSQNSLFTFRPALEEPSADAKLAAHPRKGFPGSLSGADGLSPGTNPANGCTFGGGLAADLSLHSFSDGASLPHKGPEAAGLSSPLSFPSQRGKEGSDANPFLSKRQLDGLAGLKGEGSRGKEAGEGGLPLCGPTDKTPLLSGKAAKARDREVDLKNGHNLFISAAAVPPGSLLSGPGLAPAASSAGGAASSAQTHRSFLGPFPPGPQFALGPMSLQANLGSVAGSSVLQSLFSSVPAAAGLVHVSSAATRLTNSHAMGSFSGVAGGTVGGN

| SMILES | IC50 [1] | IC50 [2] | inhibition [3] | inhibition [4] | inhibition [5] |
| --- | --- | --- | --- | --- | --- |
| O=C1/C(=C/c2ccc(O)c(Br)c2)CN(CC(=O)c2ccccc2)C/C1=C\c1ccc(O)c(Br)c1 | 14.4 µM | > 667 µM | inactive | inactive | inactive |
| O=C1/C(=C/c2ccc(O)c(Br)c2)CN(Cc2cccc(Cl)c2)C/C1=C\c1ccc(O)c(Br)c1 | 8.1 µM | > 667 µM | inactive | inactive | inactive |
| O=C1/C(=C/c2ccc(O)c(Br)c2)CN(Cc2ccccc2)C/C1=C\c1ccc(O)c(Br)c1 | 8.6 µM | > 667 µM | inactive | inactive | inactive |
